RGS4 inh = inhibitors of human RGS4; B-score at 10 µM; hit rate 0.45% among 310,000; HEK293 M3R/RGS4 inducible, Fluo-4 calcium flux; hits give high values; triggered by carbachol at its EC20;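 active = B-score, a plate-corrected calcium signal, over three deviations above library mean, with baseline fluorescence within five deviations of library mean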;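 note: RGS4 expression induced by doxycycline in cells with stable M3 receptor; B-score is computed from the integrated fluorescence ratio over baseline after carbachol; higher B-score means a larger calcium signal and so more RGS4 inhibition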
Target sequence (P49798 whole entry, looked up): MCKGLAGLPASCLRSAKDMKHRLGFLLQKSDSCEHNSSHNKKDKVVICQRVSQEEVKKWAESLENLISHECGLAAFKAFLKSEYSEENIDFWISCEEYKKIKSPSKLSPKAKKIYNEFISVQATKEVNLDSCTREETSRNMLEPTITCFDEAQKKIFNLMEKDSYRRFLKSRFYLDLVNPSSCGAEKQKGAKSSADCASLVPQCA
MrgX1 agonist = activates human MrgX1 receptor signaling; MrgX1-HEK293 cells, Fluo-4 calcium fluorescence, agonist mode; hits give high values; hit rate 0.44% among 310,000; B-score at 10 µM;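 active = calcium response B-score plate-corrected fluorescence ratio at least 3 library SD, with starting fluorescence B-score inside 5 SD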
Target sequence (Q96LB2 whole entry, looked up): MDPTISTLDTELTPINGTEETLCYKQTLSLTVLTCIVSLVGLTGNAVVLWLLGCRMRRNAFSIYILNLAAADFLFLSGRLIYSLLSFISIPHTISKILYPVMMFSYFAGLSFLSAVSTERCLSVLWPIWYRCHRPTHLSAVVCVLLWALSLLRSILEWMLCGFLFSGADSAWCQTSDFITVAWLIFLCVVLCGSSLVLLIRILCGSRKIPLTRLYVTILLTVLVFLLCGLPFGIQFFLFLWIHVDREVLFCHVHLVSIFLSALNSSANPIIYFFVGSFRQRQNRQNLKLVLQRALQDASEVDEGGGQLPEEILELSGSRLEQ
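Material – MrgX1-expressing HEK293 cells · Input – 15,000 cells seeded per well · Dosing – compound as first of three additions · Times – overnight seeding, then 1 h dark dye loading · Measured by – kinetic Fluo-4 NW fluorescence of intracellular calcium · Read-out – B-scored fluorescence response ratio · Benchmarks – positive and negative control wells on each plate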
MrgX1 allo act = human MrgX1 positive allosteric modulation, primary screen; AID 588675; B-score at 10 µM; hit rate 0.63% among 310,000; MrgX1-HEK293, Fluo-4 calcium flux, FDSS; hits give high values; Q96LB2;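 active = plate-corrected calcium response at least 3 library SD above typical, normal starting fluorescence, not activating the receptor alone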;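 note: compound read alongside a low EC10 to EC30 dose of BAM8-22 agonist; peak minus trough fluorescence over baseline measured at the second addition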
RGS4 act = RGS4 potentiation or activation. HEK293 M3R/inducible RGS4, carbachol calcium flux Fluo4; hits give low values. B-score at 10 µM. hit rate 0.92% among 310,000. AID 463111;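 active = B-score of the integrated calcium signal more than 4 SD below the library mean, with starting fluorescence not abnormally high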;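 note: negative B-score means reduced calcium response which marks RGS4 activation or potentiation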
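Reagent: ECmax carbachol challenge; Test system: M3R-expressing HEK293 line, RGS4 induced by doxycycline; Schedule: overnight RGS4 induction, 30 min dye load 37 °C, 20 min compound RT; Detection: calcium dye Fluo4 fluorescence; Read-out: Agonist-evoked peak-minus-minimum fluorescence over baseline, integrated ratio, B score.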
MrgX1 antag = human MrgX1 receptor antagonism, primary screen. Q96LB2. MRGX1-HEK293 calcium flux, Fluo-4, BAM8-22 antagonism; hits give low values. B-score at 10 µM. hit rate 1.3% among 310,000. AID 588676;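 active = calcium-response B-score plate-corrected more than 3 library SD below zero, starting fluorescence within 5 deviations, no agonist response on first addition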;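 note: peak minus trough fluorescence over baseline after final BAM8-22 challenge near maximal dose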
RGS4 block valid = RGS4 inhibitor validation; hit rate 65% among 1,700; HEK293 M3R/RGS4, carbachol calcium Fluo-4 fluorescence; carbachol added at its EC20; 0 = buffer wells, 100 = carbachol control; calcium response, % at 10 µM; AID 492999; shares compounds with RGS4 inh;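 active = duplicate-averaged calcium response above the buffer-only control mean plus 5 SD of those controls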;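 note: integrated fluorescence ratio F max minus min over baseline F0; higher response in RGS4-induced cells means RGS4 inhibition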
RGS4 uninduced = non-induced cell nonspecific activity of RGS4 inhibitors. hit rate 20% among 1,900. HEK293 M3R non-induced, carbachol calcium Fluo-4; submaximal (EC20) carbachol stimulus; buffer wells 0%, carbachol control wells 100%. shares compounds with RGS4 inh. activity (percent), % at 10 µM; call rule not given here;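 note: RGS4 induction absent so cells express M3R without RGS4; higher means more calcium signal and flags a non-specific hit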
M3R basal Ca ctr = second RGS4 inhibitor counter-screen in uninduced cells lacking carbachol; shares compounds with RGS4 inh; HEK293 M3R/RGS4 non-induced, Fluo-4 calcium, no carbachol; normalised: buffer wells 0%, carbachol wells 100%; calcium response (agonist-mode artifact), % at 10 µM; hit rate 22% among 1,900; AID 493001;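 active = duplicate-averaged calcium rise in uninduced cells above buffer wells' mean plus 5 SD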
Of the large screens only hits and unclear results are named; the others gave an inactive call (follow-up assays come after a bar, where shown). Rows were chosen to be rich in hits. Some 3.5% of all compounds tested hit in one or more screens of this group.

O=C(N/N=C/c1c[nH]c2ccccc12)C1CC1(c1ccccc1)c1ccccc1 (stereo not drawn)	none
Cc1cccc(N/N=C(\C(N)=O)C2=NC(C)(C)Cc3ccccc32)c1	MrgX1 allo act 13 | RGS4 uninduced inactive | M3R basal Ca ctr inactive
COc1ccc(/C=C2/C(=N)N3N=C(CC(=O)N4CCCC4)SC3=NC2=O)cc1OC	none
COC(=O)c1ccc(N2NC(=O)/C(=C/c3cc(OC)c(OC)c(OC)c3)C2=O)cc1	RGS4 inh 4.91 | RGS4 block valid 13.5% | RGS4 uninduced inactive | M3R basal Ca ctr inactive
COc1ccc(C=C2C(=O)c3ccccc3C2=O)cc1O	none
Cc1ccc(S(=O)(=O)c2nnn3c2nc(NCCCN2CCCC2=O)c2ccccc23)cc1C	none
Cc1coc2cc3oc(=O)c(CCC(=O)NCCCn4ccnc4)c(C)c3cc12	none
CCOC(=O)[C@@H]1[C@H]2COc3ccc(Br)cc3[C@H]2N2C(=O)N(c3ccc(F)cc3)C(=O)[C@]12C	none
O=C(O)/C=C/C(=O)Nc1ccc(OC(F)(F)F)cc1Br	none
O=C(CN(C(=O)CNS(=O)(=O)c1ccc(F)cc1)c1ccc(F)cc1)NCc1ccco1	none | RGS4 block valid inactive | RGS4 uninduced inactive | M3R basal Ca ctr inactive
N#Cc1ccc(C2=NC(C(F)(F)F)(C(F)(F)F)c3c(n(Cc4ccco4)c(=O)[nH]c3=O)N2)cc1	RGS4 inh 6.1, MrgX1 agonist 37 | RGS4 block valid 13% | RGS4 uninduced inactive | M3R basal Ca ctr 16%
COC(=O)c1ccc(N2NC(=O)/C(=C/c3cc(OC)c(O)c(OC)c3)C2=O)cc1	none | RGS4 block valid inactive | RGS4 uninduced inactive | M3R basal Ca ctr 29.5%
COc1cc(-c2nc(C(=O)NCC3CCCO3)cc3c2[nH]c2ccccc23)cc(OC)c1OC (stereo not drawn)	none
O=C(/C=C/c1cccc([N+](=O)[O-])c1)c1ccc([N+](=O)[O-])o1	RGS4 inh 13 | RGS4 block valid 30% | RGS4 uninduced inactive | M3R basal Ca ctr inactive
CC(=O)Nc1cc2c(cc1Br)OCCO2	none
COCCNC(=O)c1cccc(OC2CCN(Cc3ccccc3OCCO)CC2)c1	none
O=C(O)c1ccc(N=Nc2c(O)[nH]c3ccccc23)cc1	none
COc1cccc(NC(=O)c2ccc3nc(C)sc3c2)c1	none
CCC(c1nnnn1Cc1ccco1)N(Cc1cc2cc(C)cc(C)c2[nH]c1=O)CC1CCCO1 (stereo not drawn)	RGS4 inh 5.81 | RGS4 block valid inactive | RGS4 uninduced inactive | M3R basal Ca ctr inactive
CC(=O)C1=C(C)OC(N)=C(C#N)C1c1cc2cc(C)c(C)cc2nc1Cl (stereo not drawn)	RGS4 inh 15 | RGS4 block valid 5.0% | RGS4 uninduced inactive | M3R basal Ca ctr inactive
Cc1ccc(/C=C2/C(=N)N3N=C(CC(=O)N4CCCC4)SC3=NC2=O)cc1	none
O=C1NN(c2cccc(Br)c2)C(=O)/C1=C\c1ccccc1	RGS4 inh 18 | RGS4 block valid 16% | RGS4 uninduced 32% | M3R basal Ca ctr 14%
c1ccc(CN2CN=C(Nc3nc4ccccc4s3)NC2)cc1	none
Cc1cccc(C2c3[nH]c4ccccc4c3CCN2C(=O)Cc2nc(-c3ccccc3)n[nH]2)n1 (stereo not drawn)	RGS4 inh 5.7 | RGS4 block valid 10% | RGS4 uninduced inactive | M3R basal Ca ctr inactive
CCN1CCN(c2cc(SC(C)C)nc(-c3ccc(OC)cc3)n2)CC1	none (no result: MrgX1 agonist, MrgX1 allo act, MrgX1 antag)
O=C(CN1C(=O)S/C(=C\C=C\c2ccccc2)C1=O)N1CCOCC1	RGS4 inh 8.5 | RGS4 block valid 9.5% | RGS4 uninduced inactive | M3R basal Ca ctr inactive
COc1ccc(/C=C2\CCC/C(=C\C=N\N(C)C)C2=O)cc1	none
CCOc1cccc(C2C(C(=O)c3ccc(C)o3)=C(O)C(=O)N2Cc2ccccc2)c1 (stereo not drawn)	RGS4 inh 4.7 (no result: MrgX1 agonist, MrgX1 allo act, MrgX1 antag) | RGS4 block valid 16% | RGS4 uninduced inactive | M3R basal Ca ctr inactive
CC(C)(C)c1ccc(OCC(=O)Nc2ccc(C(=O)Nc3ccccc3C(=O)O)cc2)cc1	none
COc1ccc(-c2csc(NC(=O)c3ccccc3Br)c2C(=O)O)cc1	none
Nc1cccn2c(-c3ccc(Cl)c(Cl)c3)cnc12	RGS4 inh 12 | RGS4 block valid 7.5% | RGS4 uninduced inactive | M3R basal Ca ctr inactive
NC(=O)CC(NC(=O)Cc1ccc(Cl)cc1)c1ccc(NC2CCCC2)c([N+](=O)[O-])c1 (stereo not drawn)	none | RGS4 block valid inactive | RGS4 uninduced inactive | M3R basal Ca ctr inactive
Cc1ccc(NC(=O)c2c(C)nc(Nc3nc4ccccc4o3)nc2C)cc1	none | RGS4 uninduced inactive | M3R basal Ca ctr inactive
Cc1onc(C(=O)NCc2ccccn2)c1[N+](=O)[O-]	none
Nc1cccc(-n2nnnc2CN2CCOCC2)c1	none
Nc1cc(=O)[nH]c(SCC(=O)NNC(=O)Cc2ccccc2)n1	none
CC(=O)Nc1nc(-c2ccc3ccccc3c2)cs1	RGS4 inh 5.1 | RGS4 block valid inactive | RGS4 uninduced inactive | M3R basal Ca ctr inactive
Cc1[nH]c2ccccc2c1C(=O)CN1C(=O)NC(C)(c2ccc(Cl)cc2Cl)C1=O (stereo not drawn)	RGS4 inh 10.2 | RGS4 block valid 30.0% | RGS4 uninduced inactive | M3R basal Ca ctr 56.5%
CN1/C(=C\C=O)C(C)(C)c2ccccc21	none
O=C(C1=C(O)C(=O)N(Cc2ccco2)C1c1cccc(O)c1)c1ccco1 (stereo not drawn)	RGS4 inh 4.7 | RGS4 block valid 5.5% | RGS4 uninduced inactive | M3R basal Ca ctr inactive
CCOC(=O)[C@@H]1[C@H]2COc3ccc(Br)cc3[C@H]2N2C(=O)N(c3cccc(Cl)c3)C(=O)[C@]12C	none | RGS4 block valid inactive | RGS4 uninduced inactive | M3R basal Ca ctr inactive
CN(C)c1cc[n+](CC(=O)c2ccc(OC(F)F)cc2)cc1	none
CN(C)/C=C1\SC(=S)N(c2ccc(F)cc2)C1=O	none
COc1ccc(/C=C2\CCCC3C2=NN(C(=O)CSc2ncn[nH]2)C3c2ccc(OC)cc2)cc1 (stereo not drawn)	none | RGS4 uninduced inactive | M3R basal Ca ctr inactive
